Data on 20 compounds can be found in PMC9052575 (RSC Advances, 2020).

Where two headings read alike, the source gives them in different places.

One experiment has as its system MCF-7 cells. As to the kind of experiment: MTT anti-proliferative assay, MCF-7. The class given is cell-based, human. The conditions noted are these: for IC50: read-out: IC50 against MCF-7 cells.
A further experiment has as its system MDA-MB-231 cells. As to the kind of experiment: MTT anti-proliferative assay, MDA-MB-231. It is filed as cell-based, human. Particulars: read-out: IC50 against MDA-MB-231 cells.
The next experiment concerns HEK-293 cells. Briefly: MTT toxicity assay, normal/non-tumor HEK-293 cells. The class given is cell-based. The conditions noted are these: Homo sapiens, HEK293, read-out: IC50 against HEK-293 cells. The procedure, abridged:
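HEK-293 cells seeded at 5000 cells/well in triplicate. After 24 h, exposed for 24 h at 37 °C and 5% CO2 to test compound at 1–100 μM, diluted in complete DMEM. MTT (5 mg mL−1 stock in PBS) added for 2 h, then 10% SDS/10 mM HCl for 16 h at 37 °C. OD read at 570 nm.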

[1] abbreviates: MTT assay, 24 hours treatment, 1-100 μM.

Broadly, the IC50 is the concentration at which inhibition is half-maximal. On to `CC(=O)N1N=C(c2ccc(OCc3cn(C(C)CN4C(=O)c5cccc6cccc(c56)C4=O)nn3)cc2)CC1[c-]1cccc1.[Fe+2].c1cc[cH-]c1` (stereo not shown) [15b, 2-(2-(4-((4-(1-Acetyl-5-ferrocenyl-4,5-dihydro-1H-pyrazol-3-yl)phenoxy)methyl)-1H-1,2,3-triazol-1-yl)propyl)-1H-benzo[de]isoquinoline-1,3(2H)-dione], for which the IC50 in the experiment with MCF-7 cells (setting [1]) and with MDA-MB-231 cells (setting [1]) was over 100 µM throughout.
With `CC1=CC(=O)c2c(O)cccc2C1=O` [Plumbagin, reference compound], the IC50 in the experiment on MCF-7 cells (Homo sapiens, MCF7, 24 h) stood at 3.5 µM.
As for `CC(=O)N1N=C(c2ccc(OCc3cn(CCN4C(=O)c5cccc6cccc(c56)C4=O)nn3)cc2)CC1[c-]1cccc1.[Fe+2].c1cc[cH-]c1` (stereo not shown) [15a, 2-(2-(4-((4-(1-Acetyl-5-ferrocenyl-4,5-dihydro-1H-pyrazol-3-yl)phenoxy)methyl)-1H-1,2,3-triazol-1-yl)ethyl)-1H-benzo[de]isoquinoline-1,3(2H)-dione], the IC50 in the experiment with MCF-7 cells (setting [1]) and with MDA-MB-231 cells (setting [1]) was over 100 µM each time.
On to `CC(=O)N1N=C(c2ccc(OCc3cn(CCCN4C(=O)c5cccc6cccc(c56)C4=O)nn3)cc2)CC1c1ccc([N+](=O)[O-])cc1` (stereo not shown) [13h, 2-(3-(4-((4-(1-Acetyl-5-(4-nitrophenyl)-4,5-dihydro-1H-pyrazol-3-yl)phenoxy)methyl)-1H-1,2,3-triazol-1-yl)propyl)-1H-benzo[de]isoquinoline-1,3(2H)-dione], for which the IC50 is over 100 µM with MCF-7 cells (Homo sapiens, MCF7, 24 h) and over 100 µM with MDA-MB-231 cells (Homo sapiens, MDA-MB-231, 24 h).
With `CC(=O)N1N=C(c2ccc(OCc3cn(CCCN4C(=O)c5cccc6cccc(c56)C4=O)nn3)cc2)CC1c1ccccc1` (stereo not shown) [13e, 2-(3-(4-((4-(1-Acetyl-5-phenyl-4,5-dihydro-1H-pyrazol-3-yl)phenoxy)methyl)-1H-1,2,3-triazol-1-yl)propyl)-1H-benzo[de]isoquinoline-1,3(2H)-dione], the IC50 with MCF-7 cells (Homo sapiens, MCF7, 24 h) is over 100 µM; in the experiment on MDA-MB-231 cells (Homo sapiens, MDA-MB-231, 24 h), over 100 µM.
With `CC(=O)N1N=C(c2ccc(OCc3cn(CCN4C(=O)c5cccc6cccc(c56)C4=O)nn3)cc2)CC1c1ccccc1` (stereo not shown) [13a, 2-(2-(4-((4-(1-Acetyl-5-phenyl-4,5-dihydro-1H-pyrazol-3-yl)phenoxy)methyl)-1H-1,2,3-triazol-1-yl)ethyl)-1H-benzo[de]isoquinoline-1,3(2H)-dione], the IC50 is over 100 µM in the experiment with MCF-7 cells (Homo sapiens, MCF7, 24 h) and over 100 µM in the experiment on MDA-MB-231 cells (Homo sapiens, MDA-MB-231, 24 h).
Turning to `COc1ccc(OC)c(/C=C/C(=O)c2ccc(OCc3cn(CCN4C(=O)c5cccc6cccc(c56)C4=O)nn3)cc2)c1` [12c, (E)-2-(2-(4-((4-(3-(2,5-Dimethoxyphenyl)acryloyl)phenoxy)methyl)-1H-1,2,3-triazol-1-yl)ethyl)-1H-benzo[de]isoquinoline-1,3(2H)-dione], the 50% inhibitory concentration (IC50) in the experiment on MCF-7 cells (Homo sapiens, MCF7, 24 h) was over 100 µM; in the experiment on MDA-MB-231 cells (Homo sapiens, MDA-MB-231, 24 h), over 100 µM.
`O=C(C=Cc1ccccc1)c1ccc(OCc2cn(CCCN3C(=O)c4cccc5cccc(c45)C3=O)nn2)cc1` [12e, 2-(3-(4-((4-Cinnamoylphenoxy)methyl)-1H-1,2,3-triazol-1-yl)propyl)-1H-benzo[de]isoquinoline-1,3(2H)-dione]: the IC50 in the experiment with MCF-7 cells (Homo sapiens, MCF7, 24 h) was over 100 µM; in the experiment on MDA-MB-231 cells (Homo sapiens, MDA-MB-231, 24 h), over 100 µM.
In the case of `CC(=O)N1N=C(c2ccc(OCc3cn(CCN4C(=O)c5cccc6cccc(c56)C4=O)nn3)cc2)CC1c1ccc([N+](=O)[O-])cc1` (stereo not shown) [13d, 2-(2-(4-((4-(1-Acetyl-5-(4-nitrophenyl)-4,5-dihydro-1H-pyrazol-3-yl)phenoxy)methyl)-1H-1,2,3-triazol-1-yl)ethyl)-1H-benzo[de]isoquinoline-1,3(2H)-dione], the IC50 in the experiment on MCF-7 cells (Homo sapiens, MCF7, 24 h) was over 100 µM; with MDA-MB-231 cells (Homo sapiens, MDA-MB-231, 24 h), over 100 µM.
Take `COc1ccc(/C=C/C(=O)c2ccc(OCc3cn(CCN4C(=O)c5cccc6cccc(c56)C4=O)nn3)cc2)cc1` [12b, (E)-2-(2-(4-((4-(3-(4-Methoxyphenyl)acryloyl)phenoxy)methyl)-1H-1,2,3-triazol-1-yl)ethyl)-1H-benzo[de]isoquinoline-1,3(2H)-dione]: the IC50 in the experiment with MCF-7 cells (Homo sapiens, MCF7, 24 h) is over 100 µM; in the experiment on MDA-MB-231 cells (Homo sapiens, MDA-MB-231, 24 h), over 100 µM.
With `COc1ccc(C2CC(c3ccc(OCc4cn(CCCN5C(=O)c6cccc7cccc(c67)C5=O)nn4)cc3)=NN2C(C)=O)cc1` (stereo not shown) [13f, 2-(3-(4-((4-(1-Acetyl-5-(4-methoxyphenyl)-4,5-dihydro-1H-pyrazol-3-yl)phenoxy)methyl)-1H-1,2,3-triazol-1-yl)propyl)-1H-benzo[de]isoquinoline-1,3(2H)-dione], the IC50 was over 100 µM with HEK-293 cells; 98.1 µM with MCF-7 cells (Homo sapiens, MCF7, 24 h); over 100 µM in the experiment with MDA-MB-231 cells (Homo sapiens, MDA-MB-231, 24 h). In addition, the “IC50 against MCF-7 cells” value in the experiment on MCF-7 cells (setting [1]) was “moderate cytotoxicity”.
Regarding `O=C(/C=C/c1ccc([N+](=O)[O-])cc1)c1ccc(OCc2cn(CCCN3C(=O)c4cccc5cccc(c45)C3=O)nn2)cc1` [12h, (E)-2-(3-(4-((4-(3-(4-nitrophenyl)acryloyl)phenoxy)methyl)-1H-1,2,3-triazol-1-yl)propyl)-1H-benzo[de]isoquinoline-1,3(2H)-dione], the IC50 in the experiment on MCF-7 cells (Homo sapiens, MCF7, 24 h) is over 100 µM; in the experiment with MDA-MB-231 cells (Homo sapiens, MDA-MB-231, 24 h), over 100 µM.
As for `COc1ccc(OC)c(C2CC(c3ccc(OCc4cn(CCCN5C(=O)c6cccc7cccc(c67)C5=O)nn4)cc3)=NN2C(C)=O)c1` (stereo not shown) [13g, 2-(3-(4-((4-(1-Acetyl-5-(2,5-dimethoxyphenyl)-4,5-dihydro-1H-pyrazol-3-yl)phenoxy)methyl)-1H-1,2,3-triazol-1-yl)propyl)-1H-benzo[de]isoquinoline-1,3(2H)-dione], the IC50 was over 100 µM in the experiment on HEK-293 cells; 62.2 µM in the experiment with MCF-7 cells (Homo sapiens, MCF7, 24 h); over 100 µM in the experiment with MDA-MB-231 cells (Homo sapiens, MDA-MB-231, 24 h). Moreover, the “IC50 against MCF-7 cells” value in the experiment on MCF-7 cells (setting [1]) was “moderate cytotoxicity”.
In the case of `COc1ccc(/C=C/C(=O)c2ccc(OCc3cn(CCCN4C(=O)c5cccc6cccc(c56)C4=O)nn3)cc2)cc1` [12f, (E)-2-(3-(4-((4-(3-(4-Methoxyphenyl)acryloyl)phenoxy)methyl)-1H-1,2,3-triazol-1-yl)propyl)-1H-benzo[de]isoquinoline-1,3(2H)-dione], the IC50 in the experiment on MCF-7 cells (Homo sapiens, MCF7, 24 h) is over 100 µM; in the experiment on MDA-MB-231 cells (Homo sapiens, MDA-MB-231, 24 h) it was over 100 µM.
Turning to `COc1ccc(OC)c(C2CC(c3ccc(OCc4cn(CCN5C(=O)c6cccc7cccc(c67)C5=O)nn4)cc3)=NN2C(C)=O)c1` (stereo not shown) [13c, 2-(2-(4-((4-(1-Acetyl-5-(2,5-dimethoxyphenyl)-4,5-dihydro-1H-pyrazol-3-yl)phenoxy)methyl)-1H-1,2,3-triazol-1-yl)ethyl)-1H-benzo[de]isoquinoline-1,3(2H)-dione], the IC50 is over 100 µM with MCF-7 cells (Homo sapiens, MCF7, 24 h) and over 100 µM with MDA-MB-231 cells (Homo sapiens, MDA-MB-231, 24 h).
Turning to `O=C(/C=C/[c-]1cccc1)c1ccc(OCc2cn(CCN3C(=O)c4cccc5cccc(c45)C3=O)nn2)cc1.[Fe+2].c1cc[cH-]c1` [14a, (E)-2-(2-(4-((4-(3-Ferrocenyl-acryloyl)phenoxy)methyl)-1H-1,2,3-triazol-1-yl)ethyl)-1H-benzo[de]isoquinoline-1,3(2H)-dione], the IC50 in the experiment on MCF-7 cells (setting [1]) and in the experiment on MDA-MB-231 cells (setting [1]) was over 100 µM throughout.
Take `COc1ccc(OC)c(/C=C/C(=O)c2ccc(OCc3cn(CCCN4C(=O)c5cccc6cccc(c56)C4=O)nn3)cc2)c1` [12g, (E)-2-(3-(4-((4-(3-(2,5-Dimethoxyphenyl)acryloyl)phenoxy)methyl)-1H-1,2,3-triazol-1-yl)propyl)-1H-benzo[de]isoquinoline-1,3(2H)-dione]: the IC50 with MCF-7 cells (Homo sapiens, MCF7, 24 h) is over 100 µM; in the experiment with MDA-MB-231 cells (Homo sapiens, MDA-MB-231, 24 h) it was over 100 µM.
Take `O=C(/C=C/c1ccc([N+](=O)[O-])cc1)c1ccc(OCc2cn(CCN3C(=O)c4cccc5cccc(c45)C3=O)nn2)cc1` [12d, (E)-2-(2-(4-((4-(3-(4-Nitrophenyl)acryloyl)phenoxy)methyl)-1H-1,2,3-triazol-1-yl)ethyl)-1H-benzo[de]isoquinoline-1,3(2H)-dione]: the IC50 in the experiment on MCF-7 cells (Homo sapiens, MCF7, 24 h) was over 100 µM; in the experiment with MDA-MB-231 cells (Homo sapiens, MDA-MB-231, 24 h), over 100 µM.
For the compound `COc1ccc(C2CC(c3ccc(OCc4cn(CCN5C(=O)c6cccc7cccc(c67)C5=O)nn4)cc3)=NN2C(C)=O)cc1` (stereo not shown) [13b, 2-(2-(4-((4-(1-Acetyl-5-(4-methoxyphenyl)-4,5-dihydro-1H-pyrazol-3-yl)phenoxy)methyl)-1H-1,2,3-triazol-1-yl)ethyl)-1H-benzo[de]isoquinoline-1,3(2H)-dione], the IC50 was over 100 µM in the experiment with MCF-7 cells (Homo sapiens, MCF7, 24 h) and over 100 µM in the experiment on MDA-MB-231 cells (Homo sapiens, MDA-MB-231, 24 h).
As for `CC(CN1C(=O)c2cccc3cccc(c23)C1=O)n1cc(COc2ccc(C(=O)/C=C/[c-]3cccc3)cc2)nn1.[Fe+2].c1cc[cH-]c1` (stereo not shown) [14b, (E)-2-(2-(4-((4-(3-Ferrocenyl-acryloyl)phenoxy)methyl)-1H-1,2,3-triazol-1-yl)propyl)-1H-benzo[de]isoquinoline-1,3(2H)-dione], the IC50 in the experiment with MCF-7 cells (setting [1]) and in the experiment on MDA-MB-231 cells (setting [1]) was over 100 µM in each case.
